An excerpt weighted towards active compounds, which were near 3.3% of everything screened.
mABHD4 FP – ABHD4 inhibitors, primary screen, biochemical, fluorescence polarization, mouse; (Lyso)-N-acylphosphatidylethanolamine lipase (Mus musculus), Q8VD66; purified mABHD4, FP-Rh probe fluorescence polarization; inhibition, % at 8.92 µM; 370,000 compounds, 0.54% hits; AID 720543, 2013;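 active = inhibition exceeding the mean over every tested compound plus 3 SD, cut at about 30% in these data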
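Assay system: wild-type mouse ABHD4 protein; compound: single nominal dose of 8.92 µM, 0.89% DMSO final; schedule: 45 min + 60 min at 25 °C; measured by: FP readout, ex 525 nm / em 598 nm; evaluation: % inhibition of FP-Rh probe binding versus controls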
PRMT1 FP inh – PRMT1 methyltransferase inhibitors, primary screen, biochemical, fluorescence polarization. Protein arginine N-methyltransferase 1 (Homo sapiens), Q99873. inhibition, % at 2.79 µM. 370,000 compounds, 1.3% hits. AID 652257, 2013. recombinant PRMT1, activity-based probe fluorescence polarization;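 active = inhibition above about 21% made by adding two undisclosed values, limit read from the data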
Target sequence (Q99873 whole entry, looked up): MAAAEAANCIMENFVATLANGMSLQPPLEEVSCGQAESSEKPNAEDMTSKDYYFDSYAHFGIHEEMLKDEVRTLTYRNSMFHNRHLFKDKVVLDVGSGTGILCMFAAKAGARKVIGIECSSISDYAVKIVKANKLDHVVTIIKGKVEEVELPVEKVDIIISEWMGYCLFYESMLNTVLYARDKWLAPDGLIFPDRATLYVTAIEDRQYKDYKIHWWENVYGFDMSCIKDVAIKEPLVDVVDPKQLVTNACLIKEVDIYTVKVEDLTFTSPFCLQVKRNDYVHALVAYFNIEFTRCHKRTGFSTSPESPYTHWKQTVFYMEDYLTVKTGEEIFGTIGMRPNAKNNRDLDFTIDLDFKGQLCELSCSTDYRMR
rCAG binder – binders of r(CAG) RNA repeats, primary screen, biochemical, fluorescence. 370,000 compounds, 1.3% hits. inhibition, % at 3 µM. r(CAG) RNA repeat, TO-PRO-1 dye displacement fluorescence;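 active = inhibition above the plate cutoff, the mean of all test compounds on that plate plus 3 SD, cut at about 35% in these data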;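 also: higher means more dye released from RNA so lower well fluorescence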
SIAE inh – human SIAE inhibitors, primary screen, biochemical, fluorescence polarization, FP-Rh probe, 1536-well HTS; Sialate O-acetylesterase (Homo sapiens), Q9HAT2; SIAE FP-Rh probe binding; inhibition, % at 9.66 µM; 370,000 compounds, 0.69% hits; AID 1053197, 2014;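 active = inhibition above a cutoff: mean of compounds within the control limits plus 3 SD of those, cut at about 17% in these data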
TCR CD3 inh – inhibitors of human TCR-CD3 interaction, primary screen, biochemical, fluorescence, TAMRA-labeled TCR probe; 360,000 compounds, 0.37% hits; AID 651800, 2012; T-cell receptor (TCR); inhibition, % at 9.4 µM;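 also: recombinant mutant TCR 2C K166C tagged with TAMRA read by polarization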
BSA probe FL – compounds interfering with TAMRA-BSA probe, counter-screen for TCR-CD3 interaction inhibitor project, biochemical, fluorescence, TAMRA-labeled BSA. shares compounds with TCR CD3 inh. TAMRA-labeled BSA probe fluorescence counterscreen. inhibition, % at 9.4 µM. 1,200 compounds, 10% hits; in the data active = inhibition above about 23%
TCR-CD3 inh conf – TCR-CD3 interaction inhibitors, retest, confirmation, biochemical, fluorescence, TAMRA-labeled TCR probe; TAMRA-labeled TCR probe fluorescence binding assay; inhibition, % at 9.4 µM; AID 652036, 2013; shares compounds with TCR CD3 inh; 1,200 compounds, 48% hits
ABHD4 confirm – ABHD4 inhibitors, retest, confirmation, biochemical, fluorescence polarization, mouse. shares compounds with mABHD4 FP. purified mABHD4, FP-Rh probe fluorescence polarization. inhibition, % at 8.92 µM. 1,800 compounds, 55% hits;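 active = mean inhibition across replicates above the hit cutoff set in the primary screen, cut at about 30% in these data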
SIAE confirm – human SIAE inhibitors, retest, confirmation, biochemical, fluorescence polarization, FP-Rh probe, triplicate; AID 1117263, 2014; shares compounds with SIAE inh; inhibition, % at 9.66 µM; 2,300 compounds, 13% hits; SIAE FP-Rh activity-based probe;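 active = mean inhibition of the replicates above the hit cutoff set in the primary screen, cut at about 17% in these data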;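 also: inhibitors lower polarization as more probe stays unbound to SIAE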
Each line names hits and unclear results; the compound was inactive in the other large screens (follow-up assays come after a bar, where shown). Rule as the data show it, unless noted: active = inhibition above about 19%; inactive = the rest.

O=C(NCCc1ccccc1F)c1ccc2c(c1)ncn2C1CCCCC1	none (no result: TCR CD3 inh)
O=C(CCNS(=O)(=O)c1ccccc1)NNC(=O)C1COc2ccccc2O1 (stereo unspecified)	none
Cc1cc(C)c(S(=O)(=O)NCc2ccc3c(c2)cc(C)n3C)c(C)c1	mABHD4 FP 55, SIAE inh 39, TCR CD3 inh 71 | BSA probe FL 30 | TCR-CD3 inh conf 26 | ABHD4 confirm inactive | SIAE confirm inactive
Cc1cc2cc(CNS(=O)(=O)c3ccc4ccccc4c3)ccc2n1C	mABHD4 FP 51, SIAE inh 26, TCR CD3 inh 58 | BSA probe FL inactive | TCR-CD3 inh conf inactive | ABHD4 confirm inactive | SIAE confirm inactive
COP(=O)(OC)C(Cc1ccccc1)NC(=O)CNC(=O)OCc1ccccc1 (stereo unspecified)	none (no result: TCR CD3 inh)
S=c1[nH]c2nc(Cl)c(Cl)nc2[nH]1	none
COCc1cn([C@H]2C[C@@H]3O[C@H](CO)CC[C@@H]3O[C@@H]2CCc2ccc(-c3ccc(OC)cc3)cc2)nn1	none (no result: TCR CD3 inh)
O=C(COC(=O)c1cc(-c2cccc3ccccc23)nc2ccccc12)NC1CCS(=O)(=O)C1 (stereo unspecified)	mABHD4 FP 38, PRMT1 FP inh 25, SIAE inh 25, TCR CD3 inh 30 | BSA probe FL 54 | TCR-CD3 inh conf 38 | ABHD4 confirm inactive | SIAE confirm inactive
O=C1c2ccccc2-c2onc3ccc(Oc4ccccc4)c1c23	none
COC(=O)C1=C(C)N(C)C(C)=C(C(=O)OC)C1c1ccccc1C	none
Cc1cc(C)c(S(=O)(=O)NCCn2c(C)cc3ccccc32)c(C)c1	mABHD4 FP 60, SIAE inh 24, TCR CD3 inh 71 | BSA probe FL inactive | TCR-CD3 inh conf inactive | ABHD4 confirm inactive | SIAE confirm inactive
COC(=O)c1ccc2c(c1)SC1=C(CCCC1=O)N2	mABHD4 FP 35, PRMT1 FP inh 25, SIAE inh 19, TCR CD3 inh 37 | BSA probe FL 76 | TCR-CD3 inh conf 57 | ABHD4 confirm 32 | SIAE confirm 23
CCOc1cc(N2CCOCC2)c(OCC)cc1NC(C)C(=O)N1CCN(CC)CC1 (stereo unspecified)	mABHD4 FP 41, SIAE inh 27, TCR CD3 inh 31 | BSA probe FL inactive | TCR-CD3 inh conf inactive | SIAE confirm inactive
Cc1nn(C)c(C)c1N1C(=O)c2cccc3c(N)ccc(c23)C1=O	mABHD4 FP 43, PRMT1 FP inh 180, SIAE inh 28, TCR CD3 inh 49 | BSA probe FL 57 | TCR-CD3 inh conf 47 | ABHD4 confirm 39 | SIAE confirm 21
CC(C)c1ccc(/C=N/Nc2cc(N3CCOCC3)nc(N3CCOCC3)n2)cc1	none
Cc1ncc(N=Nc2ccccc2Cl)c(-c2ccccc2)n1	none
CCc1ccc(NC(=O)C2CC(=O)N=C(N)S2)cc1 (stereo unspecified)	none
CCN1/C(=C\C=C(C(C)=O)C(C)=O)Sc2ccccc21	none
Cc1ccc2c(c1)c(C1=c3ccccc3=NC1=O)c(O)n2C	none
CCNC(=S)NNC(=O)c1ccccc1Cl	none
